Results published in ChEMBL document CHEMBL1132158, “4-[[2-(1-Methyl-2-pyrrolidinyl)ethyl]thio]phenol hydrochloride (SIB-1553A): a novel cognitive enhancer with selectivity for neuronal nicotinic acetylcholine receptors” (J Med Chem, 1999).

How the values were obtained:
Assay type in all cases: functional
[1] = system: Rattus norvegicus; test: Acetylcholine release data in […] rats when compound was administered subcutaneously at dose of 40 mg/kg; settings: route subcutaneous
In short: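 In vivo acetylcholine release from hippocampus of freely moving Sprague–Dawley rats after subcutaneous dosing. […] Mean ± SEM of 2–6 independent experiments, compared against saline control by two-way repeated measures ANOVA with Student–Newman–Keuls post-hoc test.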

[2] = organism: Rattus norvegicus; test: In vitro efficacy to stimulate [3H]NE in rat prefrontal cortex membrane slice
In short: (§1)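 Release of [3H]DA (striatum) or [3H]NE (hippocampus, prefrontal cortex) from rat brain slice preparations stimulated by test compound at 300 μM. […] Mean ± SD of 3–6 experiments.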

[3] = organism: Rattus norvegicus; test: In vitro efficacy to stimulate [3H]NE in rat hippocampus; in short: as §1
[4] = organism: Rattus norvegicus; test: In vitro efficacy to stimulate the release of [3H]dopamine from rat striatal slices; in short: as §1
[5] = system: Rattus norvegicus; test: Acetylcholine release data in […] rats when compound was administered subcutaneously at dose of 40(mg/Kg)
[6] = organism: Rattus norvegicus; test: In vitro efficacy to stimulate [3H]-dopamine from brain slice preparations
In short: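 Striatal brain slices stimulated with test compound at 300 μM; [3H]dopamine release measured. […] Mean ± SD of 3–6 experiments.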

| Structure (SMILES) | Activity [1] | Efficacy [2] | Efficacy [3] | Efficacy [4] | Activity [5] | Efficacy [6] |
| --- | --- | --- | --- | --- | --- | --- |
| CN1CCC[C@@H]1CCSc1ccc(O)cc1 | 10 | 0.3 | 0.2 | 4.1 | – | – |
| CN1CCC[C@H]1c1cccnc1 [NICOTINE] | – | 1 | 1 | 1 | – | – |
| CN1CCCC1CCSc1ccc(O)cc1 (configuration not stated) | 12 | 0.6 | 0.2 | 6.5 | – | – |
| CN1CCCC1CCSc1ccccc1 (configuration not stated) | – | – | – | – | 0.6 | 1.5 |
| CN1CCC[C@H]1CCSc1ccc(O)cc1 | 13 | 0.35 | 0.3 | 4.3 | – | – |
